This is a sample that favours compounds with a hit; in the whole collection about 2% have one here.
ASAP1 GAP inh: inhibitors of human ASAP1 ArfGAP activity; Q9ULH1; ASAP1-stimulated ARF1 GTP hydrolysis, GDP FP detection; inhibition, % at 16.5 µM; 360,000 compounds, 0.19% hits; AID 624377; in the data active = inhibition above about 25%;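 note: 0% = vehicle with enzyme and substrate and 100% = no enzyme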
Target sequence (Q9ULH1 325-724 limits assumed): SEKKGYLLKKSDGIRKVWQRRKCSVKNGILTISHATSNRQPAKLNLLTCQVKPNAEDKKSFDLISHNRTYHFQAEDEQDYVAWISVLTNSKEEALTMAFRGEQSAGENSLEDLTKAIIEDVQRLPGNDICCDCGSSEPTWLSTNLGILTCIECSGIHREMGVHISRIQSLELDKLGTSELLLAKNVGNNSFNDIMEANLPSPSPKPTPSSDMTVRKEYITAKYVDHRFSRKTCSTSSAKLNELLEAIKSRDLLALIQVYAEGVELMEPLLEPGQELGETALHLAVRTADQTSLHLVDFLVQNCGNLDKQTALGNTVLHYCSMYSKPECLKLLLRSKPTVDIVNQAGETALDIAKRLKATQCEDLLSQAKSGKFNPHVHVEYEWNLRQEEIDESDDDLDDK
UHRF1 binding: blocks human UHRF1 binding to methylated DNA; UHRF1 binding to methylated oligo, TR-FRET; 370,000 compounds, 0.75% hits; Q96T88; AID 687016; inhibition, % at 4.4 µM; in the data active = inhibition above about 21%;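 note: UHRF1 SRA domain binding a hemimethylated CpG hairpin DNA probe; 0% = median of test compound wells and 100% = reference inhibitor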
ARFGAP1 inhibitor: inhibitors of rat ARFGAP1; inhibition, % at 16.5 µM; Arfgap1-stimulated ARF1 GTP hydrolysis, GDP FP detection; 360,000 compounds, 0.26% hits;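 active = inhibition above a per-plate limit, mean inhibition of low control wells plus 3 SD, cut at about 25% in these data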;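 note: 0% = DMSO wells with enzyme and 100% = wells lacking Arfgap1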
Target sequence (Q62848 1-136 limits assumed): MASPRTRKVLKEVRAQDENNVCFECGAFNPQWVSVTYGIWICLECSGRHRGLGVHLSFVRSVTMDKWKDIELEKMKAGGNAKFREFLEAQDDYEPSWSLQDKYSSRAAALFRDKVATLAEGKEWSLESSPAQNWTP
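Repeats: one replicate per compound; assay system: rat Arfgap1 catalytic domain, aa 1-136; times: enzyme reaction 120 min at 25 °C after 20 min preincubation; detection: FP of antibody-bound GDP Alexa 633 tracer, ex 620/em 688 nm; benchmarks: high control wells lacking Arfgap1, low control full reaction with DMSO; reagent: human ARF1(Δ1-17)-GTP substrate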
LEDGF integ inh: blocks HIV-1 LEDGF/p75-dependent DNA integration. AID 743269. TR-FRET IN-LEDGF/p75 DNA integration, Eu/Cy5. 370,000 compounds, 0.64% hits. inhibition, % at 3.7 µM;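 active = inhibition above the screen-wide mean plus 3 SD, cut at about 13% in these data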;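 note: signal is the Cy5 over europium emission ratio at 671 and 618 nm; 0% = plate median of compound wells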
TCR CD3 inh: human TCR-CD3 binding inhibition; inhibition, % at 9.4 µM; AID 651800; 360,000 compounds, 0.37% hits; TAMRA-labeled TCR probe fluorescence, biochemical; in the data active = inhibition above about 19%;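 note: recombinant mutant TCR 2C K166C tagged with TAMRA read by polarization; 0% = receptor in buffer alone and 100% = receptor with positive control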
MBD2 inh: inhibitors of human MBD2 binding to methylated oligonucleotide. Q9UBB5. TR-FRET. inhibition, % at 4.4 µM. 370,000 compounds, 0.31% hits. AID 686964; in the data active = inhibition above about 13%
ASAP1 inh confirm: ASAP1 inhibition confirmed; 620 compounds, 37% hits; inhibition, % at 16.5 µM; ASAP1-stimulated Arf1 GTPase, GDP fluorescence polarization; shares compounds with ASAP1 GAP inh;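 active = mean inhibition over triplicates exceeds the hit threshold derived for the earlier primary screening run, cut at about 25% in these data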
ARFGAP1 confirm: confirmation of rat ARFGAP1 inhibitors; shares compounds with ARFGAP1 inhibitor; ARFGAP1-stimulated ARF1 GTP hydrolysis, GDP tracer FP; inhibition, % at 16.5 µM; 890 compounds, 30% hits; AID 651608;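 active = average inhibition over triplicates above the hit cutoff set in the earlier primary screen, cut at about 25% in these data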;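 note: 0% = Arfgap1 plus ARF1-GTP with DMSO and 100% = wells lacking Arfgap1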
BSA probe FL: BSA probe counter-screen for TCR-CD3 inhibitors | shares compounds with TCR CD3 inh | TAMRA-labeled BSA probe fluorescence counterscreen | inhibition, % at 9.4 µM | 1,200 compounds, 10% hits; in the data active = inhibition above about 23%;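 note: 0% = buffer low control and 100% = reference high control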
TCR-CD3 inh conf: TCR-CD3 interaction inhibition, confirmation; AID 652036; TAMRA-labeled TCR probe fluorescence binding assay; 1,200 compounds, 48% hits; shares compounds with TCR CD3 inh; inhibition, % at 9.4 µM; in the data active = inhibition above about 19%
UHRF1 ctr MBD2: counter-screen for MBD2 inhibitors: human UHRF1 methylated DNA binding inhibitors | shares compounds with MBD2 inh | UHRF1 binding to methylated oligonucleotide, TR-FRET | inhibition, % at 4.4 µM | 1,000 compounds, 25% hits | AID 720530; in the data active = inhibition above about 21%;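 note: UHRF1 SRA domain binding a labeled hemimethylated CpG hairpin DNA; 0% = vehicle only and 100% = reference inhibitor with vehicle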
MBD2 confirm: confirmation of human MBD2-DBD methylated oligonucleotide binding inhibitors; TR-FRET MBD2-DBD binding to methylated oligonucleotide; shares compounds with MBD2 inh; inhibition, % at 4.4 µM; 1,000 compounds, 26% hits
IN multimer up: HIV-1 integrase multimerization activation, counter-screen | 2,000 compounds, 17% hits | AID 1053131 | activation, % at 7.7 µM | shares compounds with LEDGF integ inh | TR-FRET HIV-1 integrase multimerization, biochemical; in the data active = activation above about 8.9%
TR-FRET interf: counter-screen for LEDGF/p75 integration inhibitors: TR-FRET optical interference. shares compounds with LEDGF integ inh. 2,000 tested, under 10 active. inhibition, % at 7.7 µM. TR-FRET optical interference counterscreen, HIV-1 IN multimerization;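 active = inhibition above the mean over all tested compounds plus 3 SD, which no compound reached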;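 note: 0% = integrase with antibodies and DMSO and 100% = antibodies without integrase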
IN-LEDGF confirm: confirmation of HIV-1 LEDGF/p75-dependent integration inhibitors; shares compounds with LEDGF integ inh; TR-FRET LEDGF/p75-dependent HIV-1 integration, biochemical; inhibition, % at 3.7 µM; 2,000 compounds, 36% hits; AID 1053136
* = called active by the depositor; / = not tested or not shown. Cut-off read from the data, not from the text of the source, unless noted: active = inhibition above about 14%; inactive = the rest.

SMILES | ASAP1 GAP inh | UHRF1 binding | ARFGAP1 inhibitor | LEDGF integ inh | TCR CD3 inh | MBD2 inh | ASAP1 inh confirm | IN multimer up | TR-FRET interf | IN-LEDGF confirm | others
O=C(O)CSc1cc(NS(=O)(=O)c2cccc([N+](=O)[O-])c2)c2ccccc2c1O | 28* | 2 | 25* | 16* | -5 | -9 | 14 | 4 | -15 | 63* | ARFGAP1 confirm=-9
CCCC(=O)Nc1nc2ccc(OC)cc2s1 | -4 | -2 | 6 | 4 | 6 | 6 | / | / | / | /
Clc1ccc2nc(CN3CCCCCC3)cn2c1 | 4 | 0 | 17 | 2 | 7 | 0 | / | / | / | /
Cc1cccc(/C=N/NC(=O)C(C)Nc2cccc3ccccc23)n1 (configuration not stated) | 29* | 3 | 15 | 32* | -4 | 0 | 6 | 2 | -12 | -7
S=C(Nc1ccc2nsnc2c1)N1CCCC1 | 35* | 6 | 6 | 32* | 2 | 1 | -2 | 2 | -6 | -2
CC(NC(=O)OCc1ccccc1)c1ccccc1 (configuration not stated) | -6 | 4 | -6 | -2 | -1 | 4 | / | / | / | /
O=c1c(-c2c(O)cc(O)c3c(=O)cc(-c4ccc(O)cc4)oc23)c(-c2ccc(O)cc2)oc2cc(O)cc(O)c12 | 25* | 12 | 20 | 25* | 31* | 11 | 27* | 40* | -204 | 50* | BSA probe FL=-2;TCR-CD3 inh conf=23*
COC(=O)c1[nH]c2ccccc2c1NS(=O)(=O)c1ccc(F)c(C)c1 | 6 | 5 | 11 | -2 | -1 | 1 | / | / | / | /
O=C(NCc1ccccc1)C1(C(=O)C2CC2)CC(c2ccccn2)=NO1 (configuration not stated) | / | 2 | / | 4 | / | -1 | / | / | / | /
O=c1[nH]c(Nc2ccccc2Cl)cc2ccccc12 | 48* | 9 | 29* | 30* | 11 | -4 | 8 | 1 | -4 | 30* | ARFGAP1 confirm=5
COc1ccc(-n2c(N)c(C(=O)NCC3CCCO3)c3nc4ccccc4nc32)c(OC)c1 (configuration not stated) | 31* | 11 | 28* | 19* | 3 | 4 | 14 | 0 | -2 | -1 | ARFGAP1 confirm=6
NS(=O)(=O)c1ccc(CNS(=O)(=O)c2ccc3ccccc3c2)cc1 | -3 | 1 | 4 | -3 | -6 | 4 | / | / | / | /
COC(=O)[C@]1(Sc2ccccc2)CC(=O)N[C@@H]1c1ccccc1 | 14 | -2 | 1 | 4 | -2 | -7 | / | / | / | /
O=C(CN1CCCCC1)Nc1cccc(-n2cnnn2)c1 | 8 | 0 | -11 | 0 | 4 | 2 | / | / | / | /
O=C(CSc1nnc(-c2ccccc2F)n1Cc1ccco1)Nc1ccccc1-c1ccccc1 | / | -1 | / | -3 | / | 4 | / | / | / | /
CC(Nc1cccc2ccccc12)C(=O)N/N=C/c1ccc([N+](=O)[O-])cc1 (configuration not stated) | 26* | -2 | 6 | 16* | -8 | -3 | 9 | 0 | -1 | -4
Fc1ccc(Nc2cncc(-c3ccsc3)c2)cc1Cl | 39* | 12 | 29* | 38* | -5 | 5 | 14 | 0 | 0 | 16* | ARFGAP1 confirm=5
Nc1ccc(N2CCCCC2)c2nonc12 | 25* | 12 | 6 | 56* | 5 | 13 | 13 | 1 | -5 | 67*
CC1=C(SCc2ccccc2)C(=O)c2ccccc2C1=O | 32* | 3 | 9 | 24* | 8 | -17 | 11 | 5 | -18 | 44*
COC1=CC(=O)c2nc(Cl)ccc2C1=O | 38* | 11 | 9 | 32* | 2 | -2 | 17 | 2 | -8 | 58*
Fc1ccc(C2=Nc3cccc4cccc(c34)N2)cc1 | -1 | -2 | -11 | -3 | 5 | 2 | / | / | / | /
COc1cc2nc(NCCCN3CCN(C)CC3)n3nc(-c4ccccc4)nc3c2cc1OC | 36* | 49* | 16 | 7 | -9 | 48* | 24 | / | / | / | UHRF1 ctr MBD2=41*;MBD2 confirm=42*
CCCNC(=O)C1(C)CCCN(C(=O)c2ccc(F)cc2Cl)C1 (configuration not stated) | 3 | 3 | -13 | -1 | 3 | 1 | / | / | / | /
COc1ccccc1C(=O)NC(CCSC)C(=O)NNC(=O)c1ccccc1O (configuration not stated) | -21 | -2 | -3 | -2 | 16 | 3 | / | / | / | /
NS(=O)(=O)c1ccc(-c2ccc(/C=N/NC(=O)c3ccc([N+](=O)[O-])cc3)o2)cc1 | 8 | -3 | -18 | -1 | -1 | 0 | / | / | / | /
O=c1[nH]c(Nc2ccc(F)cc2)cc2ccccc12 | 37* | 5 | 43* | 53* | 1 | 2 | 32* | 1 | -4 | 67*
COc1ccc(C(C[N+](=O)[O-])c2c(C)[nH]n(-c3ccccc3)c2=O)cc1 (configuration not stated) | 30* | 16 | 25* | 25* | -5 | 13 | 14 | 5 | -19 | 22*
O=C(Nc1ccc(Nc2ccncc2)cc1)c1ccc(Nc2ccnc3ccc([N+](=O)[O-])cc23)cc1 | 46* | 32* | 77* | 0 | 3 | 16* | 75* | / | / | / | UHRF1 ctr MBD2=38*;MBD2 confirm=34*
